In ChEMBL document CHEMBL3244313, “Synthesis of some carbon-3 substituted 1,4-benzodiazepin-2-ones and their central nervous system effects” (J Med Chem, 1979):
Active and inactive are the calls of the source. No cut-off for these calls is given here.

Columns and labels:
[1] = tested on: Mus musculus; assay: Potency index, ratio of chlordiazepoxide ED50 to compound ED50 for muscle relaxing activity in po dosed albino Swiss-Webster mouse; format: functional
[2] = tested on: Mus musculus; assay: Potency index, ratio of chlordiazepoxide ED50 to compound ED50 for behavioral activity in po dosed albino Swiss-Webster mouse by fighting test; format: functional
[3] = Toxicity in po dosed albino Swiss-Webster mouse; format: organism-based; conditions: in vivo
[4] = tested on: Mus musculus; assay: Potency index, ratio of chlordiazepoxide ED50 to compound ED50 for anticonvulsant activity in po dosed albino Swiss-Webster mouse assessed as reduction of minimum electro shock-induced seizure; format: functional
[5] = 1-Octanol-aqueous phosphate buffer partition coefficient, log P of the compound at pH 7.35; format: physicochemical
Method in brief: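 Concentrations in each phase (C_oct, C_w) measured by UV spectrophotometry. P_oct = C_oct/C_w, reported as log P_oct.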

[6] = tested on: Mus musculus; assay: Potency index, ratio of chlordiazepoxide ED50 to compound ED50 for anticonvulsant activity in po dosed albino Swiss-Webster mouse assessed as reduction of pentylenetetrazole-induced seizure; format: functional
[7] = tested on: Mus musculus; assay: Potency index, ratio of chlordiazepoxide ED50 to compound ED50 for anticonvulsant activity in po dosed albino Swiss-Webster mouse assessed as reduction of maximum electro shock-induced seizure; format: functional
[8] = tested on: Mus musculus; assay: Potency index, ratio of chlordiazepoxide ED50 to compound ED50 for hypnotic activity in po dosed albino Swiss-Webster mouse; format: functional
[9] = tested on: Mus musculus; assay: Anticonvulsant activity in po dosed albino Swiss-Webster mouse assessed as reduction of minimum electro shock-induced seizure; format: functional, organism-based
Method in brief: (§1)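 Oral dosing in male and female albino Swiss-Webster mice weighing 25–30 g, six mice per group. ED50 determined with 95% confidence limits.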

[10] = tested on: Mus musculus; assay: Anticonvulsant activity in po dosed albino Swiss-Webster mouse assessed as reduction of pentylenetetrazole-induced seizure; format: functional, organism-based; method in brief: as §1
[11] = tested on: Mus musculus; assay: Muscle relaxing activity in po dosed albino Swiss-Webster mouse; format: functional, organism-based; method in brief: as §1
[12] = tested on: Mus musculus; assay: Anticonvulsant activity in po dosed albino Swiss-Webster mouse assessed as reduction of maximum electro shock-induced seizure; format: functional, organism-based; method in brief: as §1

SMILES: O=C1Nc2ccc(Cl)cc2C(c2ccccc2Cl)=NC1OCC(O)CO (centres undefined)
- Ratio ED50 [1]: 1.25
- Ratio ED50 [2]: 15.3
- LD50 [3]: 7820 µmol/kg
- Ratio ED50 [4]: 0.86
- logD [5]: 1.96
- Ratio ED50 [6]: 36.8
- Ratio ED50 [7]: 4.68
- Ratio ED50 [8]: 0.58

SMILES: CNC1=Nc2ccc(Cl)cc2C(c2ccccc2)=[N+]([O-])C1 [CHLORDIAZEPOXIDE]
- logD [5]: 2.5

SMILES: CN1C(=O)C(OCCO)N=C(c2ccccc2)c2cc(Cl)ccc21 (centres undefined)
- Ratio ED50 [1]: 1.1
- Ratio ED50 [2]: 1.5
- LD50 [3]: 17400 µmol/kg
- Ratio ED50 [4]: 8.3
- logD [5]: 1.98
- Ratio ED50 [6]: 12.5
- Ratio ED50 [7]: 0.8
- Ratio ED50 [8]: 0.4

SMILES: CN1CCN=C(c2ccccc2)c2cc(Cl)ccc21 [MEDAZEPAM]
- Ratio ED50 [1]: 1.3
- Ratio ED50 [2]: 1
- LD50 [3]: 5240 µmol/kg
- Ratio ED50 [4]: 0.32
- logD [5]: 4.05
- Ratio ED50 [6]: 6.2
- Ratio ED50 [7]: 0.81
- Ratio ED50 [8]: 0.3

SMILES: O=C1Nc2ccc(Cl)cc2C(c2ccccc2)=NC1OC(=O)C(Cl)(Cl)Cl (centres undefined)
- Ratio ED50 [1]: 1.6
- Ratio ED50 [2]: 1.92
- LD50 [3]: 6850 µmol/kg
- Ratio ED50 [4]: 1.32
- Ratio ED50 [6]: 16.5
- Ratio ED50 [7]: 5.7
- Ratio ED50 [8]: 0.73

SMILES: CN1C(=O)C(OC(=O)C(Cl)(Cl)Cl)N=C(c2ccccc2)c2cc(Cl)ccc21 (centres undefined)
- Ratio ED50 [1]: 1.93
- Ratio ED50 [2]: 1.3
- LD50 [3]: 5600 µmol/kg
- Ratio ED50 [4]: 1.62
- Ratio ED50 [6]: 15.3
- Ratio ED50 [7]: 5.2
- Ratio ED50 [8]: 0.9

SMILES: CC(=O)OC[C@H]1O[C@@H](OCCOC2N=C(c3ccccc3)c3cc(Cl)ccc3NC2=O)[C@H](OC(C)=O)[C@@H](OC(C)=O)[C@@H]1OC(C)=O (mixture of isomers)
- Ratio ED50 [1]: 0.75
- Ratio ED50 [2]: 1.83
- LD50 [3]: 17200 µmol/kg
- Ratio ED50 [4]: 1.02
- Ratio ED50 [6]: 13.8
- Ratio ED50 [7]: 3.4
- Ratio ED50 [8]: 0.76

SMILES: CC(=O)OC[C@H]1O[C@H](OCCOC2N=C(c3ccccc3)c3cc(Cl)ccc3NC2=O)[C@H](OC(C)=O)[C@@H](OC(C)=O)[C@@H]1OC(C)=O (mixture of isomers)
- Ratio ED50 [1]: 0.68
- Ratio ED50 [2]: 1.78
- LD50 [3]: 17300 µmol/kg
- Ratio ED50 [4]: 0.98
- Ratio ED50 [6]: 13.4
- Ratio ED50 [7]: 3.6
- Ratio ED50 [8]: 0.9

SMILES: O=C1Nc2ccc(Cl)cc2C(c2ccccc2)=NC1OCCO (centres undefined)
- Ratio ED50 [1]: 1.3
- Ratio ED50 [2]: 1.7
- LD50 [3]: 18100 µmol/kg
- Ratio ED50 [4]: 0.4
- logD [5]: 1.99
- Ratio ED50 [6]: 10.3
- Ratio ED50 [7]: 0.58
- Ratio ED50 [8]: 0.35

SMILES: O=C1Nc2ccc(Cl)cc2C(c2ccccc2Cl)=NC1OCCO (centres undefined)
- Ratio ED50 [1]: 1.86
- Ratio ED50 [2]: 17.8
- LD50 [3]: 9360 µmol/kg
- Ratio ED50 [4]: 2.8
- logD [5]: 2.04
- Ratio ED50 [6]: 33.6
- Ratio ED50 [7]: 1.2
- Ratio ED50 [8]: 0.65

SMILES: CN1C(=O)C(OCC(O)CO)N=C(c2ccccc2)c2cc(Cl)ccc21 (centres undefined)
- Ratio ED50 [1]: 0.8
- Ratio ED50 [2]: 1
- LD50 [3]: 16000 µmol/kg
- Activity [9]: inactive
- logD [5]: 1.74
- Ratio ED50 [6]: 10.3
- Ratio ED50 [7]: 0.38
- Ratio ED50 [8]: 0.42

SMILES: CN1C(=O)C(OCC2COC(C)(C)O2)N=C(c2ccccc2)c2cc(Cl)ccc21 (centres undefined)
- Ratio ED50 [2]: 1.9
- LD50 [3]: 9160 µmol/kg
- Activity [10]: inactive
- Activity [11]: inactive
- Activity [9]: inactive
- logD [5]: 2.37
- Activity [12]: inactive
- Ratio ED50 [8]: 2.3

SMILES: O=C1Nc2ccc(Cl)cc2C(c2ccccc2)=NC1OCC(O)CO (centres undefined)
- Ratio ED50 [1]: 0.7
- Ratio ED50 [2]: 1.4
- LD50 [3]: 16600 µmol/kg
- Ratio ED50 [4]: 0.52
- logD [5]: 1.71
- Ratio ED50 [6]: 12.5
- Ratio ED50 [7]: 2.3
- Ratio ED50 [8]: 0.51

SMILES: CC1(C)OCC(COC2N=C(c3ccccc3)c3cc(Cl)ccc3NC2=O)O1 (centres undefined)
- Ratio ED50 [2]: 1.7
- LD50 [3]: 9980 µmol/kg
- Activity [10]: inactive
- Activity [11]: inactive
- Activity [9]: inactive
- logD [5]: 2.14
- Activity [12]: inactive
- Ratio ED50 [8]: 0.52

SMILES: CC1(C)OCC(COC2N=C(c3ccccc3Cl)c3cc(Cl)ccc3NC2=O)O1 (centres undefined)
- Ratio ED50 [2]: 2.3
- LD50 [3]: 7590 µmol/kg
- Activity [10]: inactive
- Activity [11]: inactive
- Activity [9]: inactive
- logD [5]: 2.48
- Activity [12]: inactive
- Ratio ED50 [8]: 2
